The test system of one assay is MCF7. The assay can be described thus: Cytotoxicity against human MCF7 cells after 48 hrs by [3H]hypoxanthine incorporation assay. The assay is classed as functional, cell-based. The procedure, abridged: (§1)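 MCF7 and Vero cells cultured as for P. falciparum, but with 5% fetal calf serum in place of 5% human serum. Drugs added at various concentrations; growth measured by [3H]hypoxanthine incorporation after 48 h incubation.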

The test system of assay [1] is Plasmodium falciparum. The assay can be described thus: Antiplasmodial activity against chloroquine-sensitive Plasmodium falciparum F32 after 48 hrs. The assay is classed as functional, organism-based. The note with it: F32, 48 h. The procedure, abridged:
(§2)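 P. falciparum cultured by Trager–Jensen method with modifications; cultures synchronized by 5% D-sorbitol lysis. Parasites incubated with compound at increasing dilutions for 48 h; growth read out as [3H]hypoxanthine incorporation.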

For assay [2], the system named is Plasmodium falciparum. Briefly: Antiplasmodial activity against chloroquine-resistant Plasmodium falciparum FcB1/Columbia after 48 hrs. In kind it is functional, organism-based. The procedure, abridged:
as §2

A further assay relates to Vero. Briefly: Cytotoxicity against african green monkey Vero cells after 48 hrs by [3H]hypoxanthine incorporation assay. In kind it is cell-based. The note with it: Chlorocebus sabaeus. The procedure, abridged: as §1

As for `Cn1c(=O)c2ccccc2c2c3ccccc3ncc21`, the IC50 (commonly the concentration at which inhibition is half-maximal) was 30.9 µM in the assay with MCF7, 32.7 µM in the assay with Plasmodium falciparum [1], 14.8 µM in the assay on Plasmodium falciparum [2] and 22.3 µM with Vero.

Turning to `Cn1c(=O)c2ccccc2c2ccc3cccnc3c21`, the IC50 amounted to 16.5 µM in the assay with MCF7, 36.3 µM with Plasmodium falciparum [1], 38.2 µM with Plasmodium falciparum [2] and 3.35 µM in the assay on Vero.

As for `Cn1c(=O)c2ccccc2c2ccc3cnccc3c21`, the IC50 is 11.9 µM in the assay with MCF7, 61 µM in the assay with Plasmodium falciparum [1], 54.8 µM in the assay on Plasmodium falciparum [2] and 2.3 µM with Vero.

Regarding `Cn1c(=O)c2ccccc2c2nc3ccccc3cc21`, the IC50 in the assay with MCF7 turned out to be 154 µM; in the assay on Plasmodium falciparum [1], 355 µM; in the assay with Plasmodium falciparum [2], 181 µM; in the assay on Vero, 42 µM.

On to `Cn1c(=O)c2ccccc2c2ccc3ncccc3c21`, for which the IC50 came out at 12.5 µM in the assay with MCF7, 17.6 µM in the assay with Plasmodium falciparum [1], 22.3 µM with Plasmodium falciparum [2] and 3.5 µM with Vero.

For the compound `Cn1c(=O)c2ccccc2c2c3cccnc3ccc21`, the IC50 with MCF7 stood at 11.5 µM; in the assay with Plasmodium falciparum [1] it was 96.1 µM; in the assay on Plasmodium falciparum [2] it was 80.7 µM; in the assay with Vero it was 1.75 µM.

As for `Cn1c(=O)c2ccccc2c2cc3ncccc3cc21`, the IC50 in the assay with MCF7 was found to be 0.6 µM; with Plasmodium falciparum [1], 123 µM; with Plasmodium falciparum [2], 154 µM; in the assay with Vero, 2.85 µM.

Take `COc1cccc2c1C(=O)c1c(O)c3c(c(O)c1C2=O)C[C@@](O)(C(=O)CO)C[C@@H]3O[C@H]1C[C@H](N)[C@H](O)[C@H](C)O1` [DOXORUBICIN]: the concentration for half-maximal inhibition (IC50) with MCF7 stood at 0.41 µM; in the assay with Vero, 7.4 µM.
